Consider seven compounds from ChEMBL document CHEMBL1154803, “Tetranortriterpenoids from Chisocheton paniculatus” (J Nat Prod, 2009).

In general, IC50 refers to the midpoint of a concentration-inhibition curve. High values mean weaker potency, low ones greater potency.

In one assay the test system is HeLa. Kind of assay: Cytotoxicity against human HeLa cells by MTT assay. The format is functional, cell-based. The procedure, abridged:
(§1)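 MTT assay per a literature method. HeLa (cervical) and SMMC7721 (hepatoma) cells came from the Cell Bank of the Shanghai Institute of Cell Biology. Fluorouracil served as positive control. Three independent replicates were run, and IC50 values were reported.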
On the technique in general: Formazan colour is commonly taken as a measure of viable cells.

Another assay concerns SMMC-7721. Kind of assay: Cytotoxicity against human SMMC7721 cells by MTT assay. It counts as functional, cell-based. In a few lines: as §1

`C/C=C(\C)C(=O)O[C@@H]1[C@@H]2OC[C@]3(C)[C@H](OC(=O)/C(C)=C/C)C[C@H](O)[C@@](C)([C@@H]23)[C@H]2C[C@H](OC)O[C@H]3C[C@@H](C4=CCOC4=O)C(C)=C3[C@]12C` [CHISONIMBOLININ C]: the half-maximal inhibitory concentration (IC50) turned out to be 13 µM in the assay on HeLa and 50 µM with SMMC-7721.
Consider `C/C=C(\C)C(=O)O[C@@H]1[C@@H]2OC[C@]3(C)[C@H](OC(C)=O)C[C@H](O)[C@@](C)([C@@H]23)[C@H]2C[C@H](OCC)O[C@H]3C[C@@H](C4=CCOC4=O)C(C)=C3[C@]12C` [CHISONIMBOLININ E], for which the IC50 in the assay with HeLa and with SMMC-7721 was greater than 100 µM throughout.
On to `C/C=C(\C)C(=O)O[C@@H]1[C@@H]2OC[C@]3(C)[C@H](OC(C)=O)C[C@H](OC(C)=O)[C@@](C)([C@@H]23)[C@H]2C[C@H](OC)O[C@H]3C[C@@H](C4=CCOC4=O)C(C)=C3[C@]12C` [CHISONIMBOLININ A], for which the half-inhibitory concentration (IC50) in the assay on HeLa and in the assay with SMMC-7721 was greater than 100 µM throughout.
Regarding `C/C=C(\C)C(=O)O[C@@H]1[C@@H]2OC[C@]3(C)[C@H](OC(C)=O)C[C@H](O)[C@@](C)([C@@H]23)[C@H]2C[C@H](OC)O[C@H]3C[C@@H](C4=CCOC4=O)C(C)=C3[C@]12C` [CHISONIMBOLININ B], the figures for the IC50 with HeLa and in the assay with SMMC-7721 were greater than 100 µM and 50 µM, respectively.
In the case of `C/C=C(\C)C(=O)O[C@@H]1[C@@H]2OC[C@]3(C)[C@H](OC(C)=O)C[C@H](O)[C@@](C)([C@@H]23)[C@H]2C[C@H](O)O[C@H]3C[C@@H](C4=CCOC4=O)C(C)=C3[C@]12C` [CHISONIMBOLININ D], the IC50 with HeLa stood at 32 µM; in the assay with SMMC-7721, 50 µM.
On to `C/C=C(\C)C(=O)O[C@@H]1[C@@H]2OC[C@]3(C)[C@H](OC(C)=O)C[C@H](O)[C@@](C)([C@@H]23)[C@H]2CCO[C@H]3C[C@@H](C4=CCOC4=O)C(C)=C3[C@]12C` [CHISONIMBOLININ F], for which the IC50 in the assay on HeLa and in the assay with SMMC-7721 was greater than 100 µM throughout.
For the compound `C/C=C(\C)C(=O)O[C@@H]1[C@@H]2OC[C@]3(C)[C@H](OC(C)=O)C[C@H](OC(C)=O)[C@@](C)([C@@H]23)[C@H]2CCO[C@H]3C[C@@H](C4=CCOC4=O)C(C)=C3[C@]12C` [CHISONIMBOLININ G], the IC50 in the assay on HeLa and in the assay on SMMC-7721 was greater than 100 µM in each case.
